Reference: ChEMBL document CHEMBL1156741, “Development of photoaffinity probes for gamma-secretase equipped with a nitrobenzenesulfonamide-type cleavable linker” (Bioorg Med Chem Lett, 2009)
Calls of active or inactive are those of the source. The calls are words filed in the database; no cut-off is given here.

Columns and labels:
[1] = Inhibition of gamma-secretase assessed as inhibition of Abeta42 generation at 1 uM
[2] = biological target: T1, Gamma-secretase (Homo sapiens) (UniProt Q96BI3+Q9NZ42+Q8WW43+P49768+Q92542+P49810); assay: Binding affinity to gamma-secretase in human HeLa cell lysate assessed as presenilin 1 C-terminal fragment photolabeling by Western blotting; format: cell-free
Method in brief: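 CHAPSO-solubilized HeLa cell lysate (about 150 µg) was mixed with the probe and photolabeled. PS1 CTF labeling was then detected by western blotting on nitrocellulose with chemiluminescence.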

[3] = Inhibition of gamma-secretase assessed as inhibition of Abeta40 generation at 1 uM
[4] = biological target: T1, Gamma-secretase (Homo sapiens); assay: Binding affinity to gamma-secretase in human HeLa cell lysate assessed as biotinylated presenilin 1 C-terminal fragment by Western blotting in absence of 2-mercaptoethanol; format: cell-free
Method in brief: (§1)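 Streptavidin sepharose beads carrying biotinylated proteins captured after photolabeling were treated in carbonate buffer (pH 9.2) with 2% SDS, with or without 3% 2-mercaptoethanol, for 4 h at 20 °C. Proteins were transferred to nitrocellulose and detected by western blotting with chemiluminescence.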

[5] = biological target: T1, Gamma-secretase (Homo sapiens); assay: Binding affinity to gamma-secretase in human HeLa cell lysate assessed as biotinylated presenilin 1 C-terminal fragment by Western blotting in presence of 2-mercaptoethanol; format: cell-free; method in brief: as §1

SMILES	inhibition [1]	Activity [2]	inhibition [3]	Activity [4]	Activity [5]
C[C@H](NC(=O)[C@@H](NC(=O)Cc1cc(F)cc(F)c1)c1ccccc1)C(=O)NCc1ccc(C(=O)c2ccc(CNCCCCCCCC(=O)NCCCCCCCN(C)S(=O)(=O)c3ccc(C(=O)NCCCCCC(=O)CCCC[C@@H]4SC[C@@H]5NC(=O)N[C@@H]54)cc3[N+](=O)[O-])cc2)cc1	89.3%	Active	62.3%		
C[C@H](NC(=O)[C@@H](NC(=O)Cc1cc(F)cc(F)c1)c1ccccc1)C(=O)NCc1ccc(C(=O)c2ccc(CNCCCCCC(=O)NCCCN(C)S(=O)(=O)c3ccc(C(=O)NCCCCCC(=O)CCCC[C@@H]4SC[C@@H]5NC(=O)N[C@@H]54)cc3[N+](=O)[O-])cc2)cc1	60.2%	Active	54.9%		
C[C@H](NC(=O)Cc1cc(F)cc(F)c1)C(=O)N[C@H](C(=O)OC(C)(C)C)c1ccccc1	76.3%		77.4%		
C[C@H](NC(=O)[C@@H](NC(=O)Cc1cc(F)cc(F)c1)c1ccccc1)C(=O)NCc1ccc(C(=O)c2ccc(CNCCCCCC(=O)NCCCCCCCN(C)S(=O)(=O)c3ccc(C(=O)NCCCCCC(=O)CCCC[C@@H]4SC[C@@H]5NC(=O)N[C@@H]54)cc3[N+](=O)[O-])cc2)cc1	59.3%	Active	78.2%		

Second part, the compound after the results:

inhibition [1]	Activity [2]	inhibition [3]	Activity [4]	Activity [5]	SMILES
66.2%	Active	62.8%	inactive	Active	C[C@H](NC(=O)[C@@H](NC(=O)Cc1cc(F)cc(F)c1)c1ccccc1)C(=O)NCc1ccc(C(=O)c2ccc(CNCCCCCCCC(=O)NCCCN(C)S(=O)(=O)c3ccc(C(=O)NCCCCCC(=O)CCCC[C@@H]4SC[C@@H]5NC(=O)N[C@@H]54)cc3[N+](=O)[O-])cc2)cc1
77%	Active	81.9%			C[C@H](NC(=O)[C@@H](NC(=O)Cc1cc(F)cc(F)c1)c1ccccc1)C(=O)NCc1ccc(C(=O)c2ccc(CNCC(=O)NCCCCCCCN(C)S(=O)(=O)c3ccc(C(=O)NCCCCCC(=O)CCCC[C@@H]4SC[C@@H]5NC(=O)N[C@@H]54)cc3[N+](=O)[O-])cc2)cc1
